The record followed here is article PMC9290826 (Chemmedchem, 2021).

Assay in all cases: Antibacterial screening, broth dilution MIC
What all share (assay type): cell-based
(Broth dilution looks for growth in wells or tubes with falling amounts of substance.)

For test [1], the system named is Pseudomonas aeruginosa PA7 (DSM 24068). Particulars: for Mean MIC ± standard error: P. aeruginosa PA7, MHB medium, 20 h at 37 °C, absorbance 600 nm, n=3‐13. An outline of the steps:
(§1)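 Broth microdilution in MHB (21 g/L Müller Hinton, pH 7.4). Test compound serially diluted from 64 μg/ml, inoculum 2–8×10^5 CFU/ml, duplicate wells. Incubated 20 h at 37 °C, then absorbance read at 600 nm. MIC derived by curve fitting over three independent experiments. Positive controls: amikacin for P. aeruginosa, ciprofloxacin for the others.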

The subject of test [2] is Staphylococcus aureus MRSA (DSM 11822, ICB 25701). Conditions: for Mean MIC ± standard error: MRSA, TSY medium, 20 h at 37 °C, absorbance 600 nm, n=3‐13. An outline of the steps: (§2)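 Test compound serially diluted from 64 μg/ml, inoculum 2–8×10^5 CFU/ml, duplicate wells. Incubated 20 h at 37 °C, then absorbance read at 600 nm. MIC derived by curve fitting over three independent experiments. Positive controls: linezolid for S. aureus, ciprofloxacin for the others.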

Test [3] deals with Escherichia coli (DSM1116, ATCC 9637). Particulars: E. coli, TSY medium, 20 h at 37 °C, absorbance 600 nm, n=3‐13. In a few lines:
as §2

Test [4] has as its system Klebsiella pneumoniae (DSM 11678, ATCC33495). Conditions: K. pneumoniae, MHB medium, 20 h at 37 °C, absorbance 600 nm, n=3‐13. An outline of the steps: as §1
Test [5] relates to Enterococcus faecium (DSM 20477, ATCC 19434). Particulars: E. faecium, TSY medium, 20 h at 37 °C, absorbance 600 nm, n=3‐13. An outline of the steps: as §2
Test [6] concerns Acinetobacter baumannii (DSM 30007, ATCC 19606). Conditions: A. baumannii, MHB medium, 20 h at 37 °C, absorbance 600 nm, n=3‐13. In a few lines: as §1

Each structure is given as a SMILES string. Values after ≈ are worked out from the molar mass of the structure shown. Values joined by “and” are separate entries in the source; they are usually repeats but may differ in a detail not shown here. Equal values may be shown once.

As to `CC(=O)OC[C@H]1O[C@@H]([S-])[C@H](OC(C)=O)[C@@H](OC(C)=O)[C@@H]1OC(C)=O.CCP(CC)CC.[Au+]` [auranofin, reference compound], the “Mean MIC ± standard error” value in test [1] is >30 µM; in test [2] it was <0.2 µM; in test [3] it was >30 µM; in test [4], >30 µM; in test [5], 0.6 ± 0.2 µM; in test [6], 7.8 ± 7.1 µM.

A word on the MIC: it is the least concentration at which growth counts as inhibited. With `NCC[C@H](O)C(=O)N[C@@H]1C[C@H](N)[C@@H](O[C@H]2O[C@H](CN)[C@@H](O)[C@H](O)[C@H]2O)[C@H](O)[C@H]1O[C@H]1O[C@H](CO)[C@@H](O)[C@H](N)[C@H]1O` [amikacin, reference compound], the MIC in test [1] (Pseudomonas aeruginosa, DSM24068, 20 h, read-out: Mean MIC ± standard error) was determined as 6.9 ± 7.3 µM (≈ 4.04 µg/mL).

Turning to `CCn1[c](=[Au-2]([Cl])([Cl])[Cl])n(CC)c2ccccc21` [2 c], the “Mean MIC ± standard error” value was >30 µM in test [1]; 1.1 ± 0.0 µM in test [2]; 39.1 ± 25.6 µM in test [3]; 16.8 µM and 16.8 ± 0.0 µM in test [4]; 4.2 ± 0.0 µM in test [5]; 3.5 ± 1.2 µM in test [6].

With `CC(=O)NC[C@H]1CN(c2ccc(N3CCOCC3)c(F)c2)C(=O)O1` [linezolid, reference compound], in test [2] (Staphylococcus aureus, DSM11822|MRSA, 20 h, read-out: Mean MIC ± standard error), the MIC worked out at 2.8 ± 1 µM (≈ 0.945 µg/mL).

In the case of `CCn1[c](=[Au-2][Cl])n(CC)c2ccccc21` [2 b], the “Mean MIC ± standard error” value is 118.0 ± 43.1 µM in test [1]; 0.8 ± 0.4 µM in test [2]; 39.3 ± 0.0 µM in test [3]; 65.6 µM and 65.6 ± 32.1 µM in test [4]; 1.2 ± 0.0 µM in test [5]; 8.4 ± 2.4 µM in test [6].
